Compound activity deposited in PubChem by Broad Institute.
CaV13 FRET inh: Disruptors of the CACNA1D IQ motif to Ca2+-dependent inactivation inhibitor domain association, primary screening, Förster resonance energy transfer in intact living … | HEK cells, CFP/YFP FRET ICDI-IQ, plate reader, 10 min; percent FRET-ratio fall versus neutral wells | inhibition, % at 12.3 µM | 340,000 compounds, 0.098% hits;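 active = mean replicate inhibition of at least 30% and at least 1% of replicates passing that level; inconclusive = only one of the two criteria is met; inactive = neither criterion is met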
S100A4 inh HTS: blocks human S100A4 binding to myosin IIA peptide; P26447; S100A4/TAMRA-MyoIIA peptide fluorescence polarization; inhibition, % at 10.7 µM; 360,000 compounds, 0.14% hits;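 active = mean inhibition of at least 70% across replicates, with every replicate also reaching that level; inconclusive = mean inhibition reaches 70% but some replicates fall short; inactive = mean inhibition below 70%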
Target sequence (P26447 whole entry, looked up): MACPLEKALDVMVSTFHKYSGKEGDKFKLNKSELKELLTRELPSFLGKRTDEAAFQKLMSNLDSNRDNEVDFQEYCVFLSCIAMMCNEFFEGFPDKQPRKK
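incubation = readout 5 min after mixing, signal stable up to 60 min | system = S100A4 monomer protein | buffer or medium = HEPES pH 7.2 with CaCl2, KCl, NaCl, DTT, Triton | benchmarks = neutral control DMSO, positive control TFP | also added = fluorescent myosin IIA peptide, 5 nM | compound dosing = one concentration per compound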
DENV2 CPE: inhibitors of DENV2 cytopathic effect | DENV2-infected cells, cytopathic effect rescue, plate reader | CPE inhibition, % at 9.99 µM | 350,000 compounds, 1.7% hits | AID 651640; in the data active = CPE inhibition above about 20%, passing the limit was not always enough; inconclusive = no clear call, values can overlap the other calls; tested in BHK-21 cells
SIRT5 inh: blocks human SIRT5 desuccinylation of peptide; inhibition, % at 15 µM; 330,000 compounds, 1.1% hits; Purified SirT5, succinyl-peptide AMC, trypsin-coupled fluorescence; AID 652115; Q9NXA8; in the data active = inhibition above about 15%; inconclusive = no clear call, values can overlap the other calls
AF4-AF9 inh: blocks AF4 peptide binding to human AF9; P42568; AlphaScreen, biotin-AF4 peptide binding to FLAG-AF9; inhibition, % at 10 µM; 350,000 compounds, 0.47% hits;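 active = every replicate reaching a set inhibition limit, whatever the replicate mean, cut at about 25% in these data; inconclusive = mean inhibition reaches that limit but some replicates miss it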
Target sequence (P42568 whole entry, looked up): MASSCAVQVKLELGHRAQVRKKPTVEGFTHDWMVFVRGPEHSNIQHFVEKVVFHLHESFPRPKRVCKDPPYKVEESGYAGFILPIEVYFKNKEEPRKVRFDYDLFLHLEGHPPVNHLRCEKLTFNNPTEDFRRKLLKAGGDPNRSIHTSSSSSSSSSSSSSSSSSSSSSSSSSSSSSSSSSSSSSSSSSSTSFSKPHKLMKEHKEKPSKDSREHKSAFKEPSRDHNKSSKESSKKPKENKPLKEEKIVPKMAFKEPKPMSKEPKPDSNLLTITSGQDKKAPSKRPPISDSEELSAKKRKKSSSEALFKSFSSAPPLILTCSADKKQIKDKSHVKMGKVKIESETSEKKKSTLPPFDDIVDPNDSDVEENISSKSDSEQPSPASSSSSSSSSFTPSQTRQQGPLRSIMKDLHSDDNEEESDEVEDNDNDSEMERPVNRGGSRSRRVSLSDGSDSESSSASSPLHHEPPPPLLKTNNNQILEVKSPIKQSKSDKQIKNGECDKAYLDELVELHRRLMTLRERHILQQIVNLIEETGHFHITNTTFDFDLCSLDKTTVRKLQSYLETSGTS
Each line names hits and unclear results; the compound was inactive in the other large screens; ! = not confirmed by another sample. Only some compounds are listed: those with a hit (about 2.7% of all), similar ones and a draw of the others.

C[C@@H]1CN([C@H](C)CO)C(=O)c2cc(-c3cccnc3)cnc2O[C@H]1CN(C)C(=O)C1CCOCC1	none (no result: CaV13 FRET inh)
CCC(=O)Nc1ccc2c(c1)OC[C@@H](C)N(C(=O)C1CC1)C[C@H](C)[C@H](OC)CN(C)C2=O	DENV2 CPE 36 (no result: CaV13 FRET inh)
O=[N+]([O-])c1ccccc1N/N=C1\CC2CC=CC12 (configuration not stated)	DENV2 CPE 30.4
C[C@H](CO)N1C[C@H](C)[C@@H](CN(C)Cc2ccccc2)Oc2ccc(N(C)C)cc2CC1=O	none (no result: CaV13 FRET inh)
CC(C)NC(=O)Nc1ccc2c(c1)C(=O)N([C@@H](C)CO)C[C@@H](C)[C@@H](CN(C)Cc1ccc(C(=O)O)cc1)O2	DENV2 CPE 25 (no result: CaV13 FRET inh)
COc1cccc(-c2ccc([C@H]3[C@H](CO)N4CCCCN(CC5CC5)C[C@@H]34)cc2)c1	S100A4 inh HTS 127.2, DENV2 CPE 42.1 (no result: CaV13 FRET inh)
C[C@@H]1CCCCO[C@@H](CN(C)Cc2ccncc2)[C@H](C)CN([C@@H](C)CO)C(=O)c2cc(NS(=O)(=O)c3ccc(Cl)cc3)ccc2O1	DENV2 CPE 60.1 (no result: CaV13 FRET inh)
CC(C)NC(=O)Nc1cccc2c1O[C@@H](CN(C)C(=O)Nc1ccccc1)[C@H](C)CN([C@H](C)CO)C2=O	none (no result: CaV13 FRET inh)
O=C(C[C@H]1C[C@@H]2c3cc(NC(=O)Cc4ccncc4)ccc3O[C@@H]2[C@@H](CO)O1)NCCN1CCCCC1	none (no result: CaV13 FRET inh)
CC=Cc1ccc2n(c1=O)C[C@@H]1[C@@H](CO)[C@H](C(=O)NCCc3ccncc3)[C@H]2N1Cc1ccncc1 (mixture of isomers)	none (no result: CaV13 FRET inh)
Cc1noc(C)c1S(=O)(=O)N(C)C[C@@H]1OCCCC[C@@H](C)Oc2ccc(NC(=O)Cc3ccccc3)cc2C(=O)N([C@H](C)CO)C[C@H]1C	none (no result: CaV13 FRET inh)
CCOC(=O)c1c(SC)n(-c2ccccc2)c(=S)n(-c2ccccc2)c1=O	DENV2 CPE inconclusive
O=C1c2ccccc2/C(=C\c2ccc(Br)s2)N1c1ccccc1	none
O=C(N[C@@H]1CC[C@H](CCNS(=O)(=O)c2ccc(Cl)cc2)O[C@H]1CO)c1ccccn1	none (no result: CaV13 FRET inh)
Cc1ccccc1OCC(=O)NCCNC(=O)c1ccccn1	SIRT5 inh 30
COc1ccc(N2CCN(Cc3nc4c(c(=O)n(C)c(=O)n4C)n3C(C)C(C)=O)CC2)cc1 (configuration not stated)	none (no result: S100A4 inh HTS, DENV2 CPE, SIRT5 inh, AF4-AF9 inh)
C[C@@H]1CN([C@H](C)CO)C(=O)Cc2cc(N(C)C)ccc2O[C@@H]1CN(C)Cc1ccncc1	none (no result: CaV13 FRET inh)
C[C@@H]1CN([C@@H](C)CO)S(=O)(=O)c2ccc(C3=CCCCC3)cc2O[C@@H]1CN(C)Cc1cncnc1	none (no result: CaV13 FRET inh)
C[C@H](CO)N1C[C@H](C)[C@H](CN(C)C(=O)c2ccncc2)OCCCC[C@H](C)Oc2ccc(NC(=O)NC3CCCCC3)cc2C1=O	none (no result: CaV13 FRET inh, S100A4 inh HTS, SIRT5 inh, AF4-AF9 inh)
CCCNC(=O)c1cc2c(c(-c3cccc(-c4ccccc4F)c3)n1)[C@H](CCO)N(C(=O)CC1CC1)C2	DENV2 CPE 82
C[C@@H]1CCCCO[C@@H](CN(C)C(=O)C2CCCCC2)[C@@H](C)CN([C@@H](C)CO)C(=O)c2cc(NC(=O)c3ccncc3)ccc2O1	none (no result: CaV13 FRET inh)
CC(C)NC(=O)N(C)C[C@@H]1Oc2ccc(NC(=O)Nc3ccc4c(c3)OCO4)cc2CC(=O)N([C@H](C)CO)C[C@H]1C	none (no result: CaV13 FRET inh)
CC(C)C#Cc1ccc([C@H]2[C@H](CO)N3CCCCN(CC4CC4)C[C@@H]23)cc1	DENV2 CPE 25.8 (no result: CaV13 FRET inh)
COc1ccc(NC(=O)Nc2ccc3c(c2)C(=O)N([C@@H](C)CO)C[C@@H](C)[C@@H](CN(C)Cc2ccc(-c4ccccc4)cc2)O3)cc1	SIRT5 inh 17 (no result: CaV13 FRET inh)
NS(=O)(=O)c1ccc(CCNc2ccn3nc(-c4ccccc4)cc3n2)cc1	none
NC1(C(=O)O)CSSC1	DENV2 CPE inconclusive, AF4-AF9 inh 48.2
C/C=C/c1ccc([C@@H]2[C@@H](CNC(=O)C3CC3)N(C(=O)CC)[C@H]2CO)cc1	DENV2 CPE 25.7 (no result: CaV13 FRET inh)
CC(C)C[C@@H](CO)N1CCN(Cc2cccc(C#N)c2)CCC1=O	DENV2 CPE 20 (no result: SIRT5 inh)
c1ccc2c(CN3CCCCC3)csc2c1	SIRT5 inh 15
COC(=O)c1cc2ccsc2n1Cc1cccc(F)c1	none (no result: SIRT5 inh)
Cn1cc(CN2CCC(C(=O)NC(c3ccc(-c4ccccc4)cc3)c3cnccn3)CC2)c2ccccc21 (configuration not stated)	DENV2 CPE inconclusive, AF4-AF9 inh 26 (no result: SIRT5 inh)
COc1cc2sc3cc(NCC[C@@H]4CCCN4C)ccc3c(=O)c2cc1OC	CaV13 FRET inh 36.2, DENV2 CPE inconclusive (no result: SIRT5 inh)
O=C(Cc1csc(-c2ccccc2)n1)NCc1ccc(F)cc1	none (no result: S100A4 inh HTS, DENV2 CPE, SIRT5 inh, AF4-AF9 inh)
N#C[C@H]1[C@H](c2ccccc2-c2ccccc2F)[C@@H](CO)N1C(=O)C1CC1	DENV2 CPE 21.5 (no result: CaV13 FRET inh, SIRT5 inh)
N#C[C@H]1[C@H](c2ccc(-c3cccc(F)c3)cc2)[C@H](CO)N1C(=O)c1cccnc1	DENV2 CPE inconclusive (no result: CaV13 FRET inh)
O=S(=O)(c1ccc(-c2ccccc2)cc1)N1[C@@H]2CNC[C@H]1C2c1ccc(-c2cccnc2)cc1 (some centres not stated)	none (no result: CaV13 FRET inh)
COc1ccc(NC(=O)N2CC(=O)N3[C@H](C2)[C@@H](c2ccc(C#CCC4CCCC4)cc2)[C@@H]3CO)cc1	none (no result: CaV13 FRET inh)
CCCC(=O)N1CC2(C1)CN(S(=O)(=O)c1ccc(C)cc1)[C@H](CO)c1[nH]c3cc(OC)ccc3c12	SIRT5 inh 15 (no result: CaV13 FRET inh)
COc1ccccc1CNC(=O)[C@@H](NC(=O)C1CCN(C(=O)[C@@H]2CCCN2C(=O)OC(C)(C)C)CC1)C(C)C	DENV2 CPE 60.8 (no result: CaV13 FRET inh)
CCS(=O)(=O)Nc1ccc2c(c1)C(=O)N(C)[C@H]1CC[C@@H](CC(=O)N[C@H]3CCN(Cc4ccccc4)C3)O[C@H]1CO2	none (no result: CaV13 FRET inh, S100A4 inh HTS, DENV2 CPE, SIRT5 inh)
CCC(NC(=O)NCc1ccccc1)(C(F)(F)F)C(F)(F)F	SIRT5 inh 30
C[C@@H]1CN([C@@H](C)CO)C(=O)c2cccc(NC(=O)CCCCCC(=O)Nc3ccccc3N)c2O[C@H]1CN(C)Cc1ccc(-c2ccccc2)cc1	SIRT5 inh 18 (no result: CaV13 FRET inh)
CC(OC(=O)c1ccc(O)cc1)C(=O)Nc1nc(-c2ccccc2)cs1 (configuration not stated)	DENV2 CPE 38
C[C@@H]1CN([C@@H](C)CO)C(=O)c2cc(NS(C)(=O)=O)ccc2O[C@H]1CN(C)S(=O)(=O)c1ccc(F)cc1	none (no result: CaV13 FRET inh)
O=C(C1CC(=O)N(c2ccc3c(c2)OCCO3)C1)N1CCN(Cc2ccccc2)CC1 (configuration not stated)	none
CC(C)(C)n1nnnc1C(c1cccc(C(F)(F)F)c1)N1CCOCC1 (configuration not stated)	none
COc1ccc(C(C)C)cc1S(=O)(=O)NCC1CCCO1 (configuration not stated)	SIRT5 inh 15
O=C(Nc1ccccc1)N1C[C@@H]2N[C@H](C1)[C@@H]2c1ccc(/C=C/c2ccccc2)cc1	AF4-AF9 inh 28.8 (no result: CaV13 FRET inh)
CCO[C@H]1OC(C(=O)O)=C[C@@H](C(C)(C)C)[C@@H]1CCCO	SIRT5 inh 23
